The source made the active and inactive calls. No cut-off for these calls is given here.

Experimental findings from ChEMBL document CHEMBL4387704, “Design, synthesis and biological evaluation of novel isoindolinone derivatives as potent histone deacetylase inhibitors” (Eur J Med Chem, 2019) are described below.

For data set [1], the target named is Histone deacetylase 1 (Homo sapiens, UniProt Q13547). The experiment in a line: Inhibition of HDAC1 (unknown origin) using Fluor de Lys substrate by fluorescence assay relative to control.
For data set [2], the target named is Histone deacetylase 4 (Homo sapiens) (UniProt P56524). Nature of the data set: Inhibition of HDAC4 (unknown origin) using Fluor de Lys substrate by fluorescence assay relative to control. In outline: (§1)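 Recombinant HDAC isoform assays run by a contract lab. Compounds in DMSO, 10-dose IC50 mode, 3-fold serial dilution from 50 μM. Duplicate runs; IC50 from curve fitting.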

For data set [3], the target named is Histone deacetylase 5 (Homo sapiens) (UniProt Q9UQL6). Nature of the data set: Inhibition of HDAC5 (unknown origin) using Fluor de Lys substrate by fluorescence assay relative to control. In outline:
as §1

The target in data set [4] is Histone deacetylase 7 (Homo sapiens) (UniProt Q8WUI4). The experiment in a line: Inhibition of HDAC7 (unknown origin) using Fluor de Lys substrate by fluorescence assay relative to control. In outline:
as §1

Data set [5] has as its target Histone deacetylase 9 (Homo sapiens) (UniProt Q9UKV0). The experiment in a line: Inhibition of HDAC9 (unknown origin) using Fluor de Lys substrate by fluorescence assay relative to control. In outline: as §1
Data set [6] has as its target Protein deacetylase HDAC6 (Homo sapiens) (UniProt Q9UBN7). Nature of the data set: Inhibition of HDAC6 (unknown origin) using Fluor de Lys substrate by fluorescence assay relative to control. In outline:
as §1

In data set [7] the target is Polyamine deacetylase HDAC10 (Homo sapiens, UniProt Q969S8). The experiment in a line: Inhibition of HDAC10 (unknown origin) using Fluor de Lys substrate by fluorescence assay relative to control. In a few lines: as §1
Data set [8] addresses Histone deacetylase 11 (Homo sapiens, UniProt Q96DB2). Nature of the data set: Inhibition of HDAC11 (unknown origin) using Fluor de Lys substrate by fluorescence assay relative to control. In a few lines: as §1
In data set [9] the test system is HL-60. Nature of the data set: Antiproliferative activity against human HL60 assessed as reduction in cell viability measured after 72 hrs using alamar blue based fluorescence method. Format: functional. To be noted: HL-60, 72 h. In a few lines: (§2)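 Leukemia lines grown in IMDM with penicillin/streptomycin, HL-60 with 20% FBS and K562 with 10% FBS, at 37 °C, 5% CO2. Cells in 96-well plates exposed to drug for 72 h. Alamar blue (1 mM solution) added for 5–6 h, fluorescence read at 530/590 nm.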

In data set [10] the test system is K562. The experiment in a line: Antiproliferative activity against human K562 assessed as reduction in cell viability measured after 72 hrs using alamar blue based fluorescence method. Type of data set: functional. The settings on record: K562, 72 h. In outline:
as §2
Background: Alamar Blue is a resazurin reagent that responds to reducing activity.

Data set [11] has as its system HCT-116. The experiment in a line: Antiproliferative activity against human HCT116 assessed as reduction in cell viability measured after 72 hrs using alamar blue based fluorescence method. Type of data set: functional. To be noted: HCT-116, 72 h. In a few lines:
(§3)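 HCT116 and MCF-7 grown in McCoy's 5A with 10% FBS and penicillin/streptomycin at 37 °C, 5% CO2. Cells plated in 96-well format and exposed to drug for 72 h. Alamar blue (1 mM solution) added, incubated 5–6 h, fluorescence read at 530/590 nm.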

Data set [12] concerns MCF7. Nature of the data set: Antiproliferative activity against human MCF7 assessed as reduction in cell viability measured after 72 hrs using alamar blue based fluorescence method. Format: functional. To be noted: MCF7, 72 h. In a few lines:
as §3

The nature of data set [13]: Metabolic stability in human liver microsomes assessed as internal clearance at 1 uM preincubated for 10 mins followed by NADPH addition measured upto 60 mins by LC-MS/MS analysis. Format: ADME, Microsome. To be noted: read-out: CLH. In a few lines: (§4)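 Liver microsomes from male SD rat, dog or human at 0.5 mg/mL in 100 mM potassium phosphate pH 7.4 with 1 μM compound. Prewarmed 37 °C 10 min, started with 1 mM NADPH. Stopped at 0, 5, 10, 20, 40, 60 min with cold methanol containing glibenclamide internal standard; supernatant by LC–MS/MS; T1/2 and CLint derived.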
Background: Liver microsomes are a subcellular fraction often used to study metabolism.

A short description of data set [14]: Metabolic stability in human liver microsomes assessed as half life at 1 uM preincubated for 10 mins followed by NADPH addition measured upto 60 mins by LC-MS/MS analysis. Format: ADME, Microsome. In outline:
as §4

Data set [15] can be described thus: Metabolic stability in dog liver microsomes assessed as half life at 1 uM preincubated for 10 mins followed by NADPH addition measured upto 60 mins by LC-MS/MS analysis. Format: ADME, Canis lupus familiaris, Microsome. In a few lines: as §4
Data set [16] in a line: Metabolic stability in dog liver microsomes assessed as internal clearance at 1 uM preincubated for 10 mins followed by NADPH addition measured upto 60 mins by LC-MS/MS analysis. To be noted: read-out: CLH. Type of data set: ADME, Canis lupus familiaris, Microsome. In a few lines:
as §4

The nature of data set [17]: Metabolic stability in rat liver microsomes assessed as half life at 1 uM preincubated for 10 mins followed by NADPH addition measured upto 60 mins by LC-MS/MS analysis. Format: ADME, Microsome. In a few lines: as §4
Data set [18] is described as follows: Metabolic stability in rat liver microsomes assessed as internal clearance at 1 uM preincubated for 10 mins followed by NADPH addition measured upto 60 mins by LC-MS/MS analysis. Type of data set: ADME, Microsome. The settings on record: read-out: CLH. In a few lines: as §4

Sequence of Histone deacetylase 1 (Q13547 whole entry, canonical isoform): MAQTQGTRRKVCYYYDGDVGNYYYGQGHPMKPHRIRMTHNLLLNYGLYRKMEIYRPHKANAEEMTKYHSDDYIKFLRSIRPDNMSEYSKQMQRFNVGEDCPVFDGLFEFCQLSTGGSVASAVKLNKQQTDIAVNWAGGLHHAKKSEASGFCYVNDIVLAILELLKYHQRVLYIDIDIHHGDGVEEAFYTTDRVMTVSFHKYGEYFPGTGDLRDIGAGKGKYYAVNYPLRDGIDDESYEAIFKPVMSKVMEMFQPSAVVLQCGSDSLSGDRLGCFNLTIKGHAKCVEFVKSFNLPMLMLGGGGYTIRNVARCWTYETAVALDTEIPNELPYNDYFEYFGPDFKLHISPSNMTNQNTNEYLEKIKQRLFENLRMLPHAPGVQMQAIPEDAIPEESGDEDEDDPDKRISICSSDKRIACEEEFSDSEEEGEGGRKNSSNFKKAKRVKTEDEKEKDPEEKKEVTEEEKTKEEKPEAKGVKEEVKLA
Sequence of Histone deacetylase 7 (Homo sapiens) (Q8WUI4 whole entry): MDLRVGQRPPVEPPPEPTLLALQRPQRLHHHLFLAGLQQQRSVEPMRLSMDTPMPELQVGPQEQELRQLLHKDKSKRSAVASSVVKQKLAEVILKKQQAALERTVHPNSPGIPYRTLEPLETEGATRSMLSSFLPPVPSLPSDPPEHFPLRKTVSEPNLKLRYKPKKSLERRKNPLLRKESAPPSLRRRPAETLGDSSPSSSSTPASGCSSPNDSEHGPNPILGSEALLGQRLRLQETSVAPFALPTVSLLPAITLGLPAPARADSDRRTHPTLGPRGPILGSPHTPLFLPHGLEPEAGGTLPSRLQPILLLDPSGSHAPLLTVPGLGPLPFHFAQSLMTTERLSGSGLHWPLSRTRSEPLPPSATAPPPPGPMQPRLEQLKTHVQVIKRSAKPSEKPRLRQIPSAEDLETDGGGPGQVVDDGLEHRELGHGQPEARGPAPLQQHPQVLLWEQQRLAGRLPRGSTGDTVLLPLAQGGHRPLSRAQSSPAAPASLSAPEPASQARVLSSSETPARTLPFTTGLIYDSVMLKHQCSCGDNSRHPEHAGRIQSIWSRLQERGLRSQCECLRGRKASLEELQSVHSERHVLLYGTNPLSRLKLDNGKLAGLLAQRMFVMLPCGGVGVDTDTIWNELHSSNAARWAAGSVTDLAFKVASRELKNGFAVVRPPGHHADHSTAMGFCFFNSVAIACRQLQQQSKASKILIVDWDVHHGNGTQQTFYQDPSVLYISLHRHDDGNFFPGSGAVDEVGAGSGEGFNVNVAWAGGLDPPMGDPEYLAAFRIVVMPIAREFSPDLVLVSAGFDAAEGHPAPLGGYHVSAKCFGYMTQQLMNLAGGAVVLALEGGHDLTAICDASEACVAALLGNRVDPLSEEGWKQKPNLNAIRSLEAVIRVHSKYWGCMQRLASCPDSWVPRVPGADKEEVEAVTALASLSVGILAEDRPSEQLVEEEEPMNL
Sequence of Histone deacetylase 11 (Q96DB2 whole entry): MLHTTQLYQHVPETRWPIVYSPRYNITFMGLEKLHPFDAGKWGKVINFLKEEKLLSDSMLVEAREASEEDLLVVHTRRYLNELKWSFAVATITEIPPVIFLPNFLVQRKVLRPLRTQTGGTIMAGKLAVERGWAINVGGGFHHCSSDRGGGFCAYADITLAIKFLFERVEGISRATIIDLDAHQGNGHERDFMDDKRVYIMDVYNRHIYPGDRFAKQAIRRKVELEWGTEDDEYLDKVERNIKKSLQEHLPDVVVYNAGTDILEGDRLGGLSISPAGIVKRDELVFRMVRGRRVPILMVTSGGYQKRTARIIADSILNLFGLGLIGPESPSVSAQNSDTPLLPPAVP
Sequence of Histone deacetylase 9 (Homo sapiens) (Q9UKV0 whole entry): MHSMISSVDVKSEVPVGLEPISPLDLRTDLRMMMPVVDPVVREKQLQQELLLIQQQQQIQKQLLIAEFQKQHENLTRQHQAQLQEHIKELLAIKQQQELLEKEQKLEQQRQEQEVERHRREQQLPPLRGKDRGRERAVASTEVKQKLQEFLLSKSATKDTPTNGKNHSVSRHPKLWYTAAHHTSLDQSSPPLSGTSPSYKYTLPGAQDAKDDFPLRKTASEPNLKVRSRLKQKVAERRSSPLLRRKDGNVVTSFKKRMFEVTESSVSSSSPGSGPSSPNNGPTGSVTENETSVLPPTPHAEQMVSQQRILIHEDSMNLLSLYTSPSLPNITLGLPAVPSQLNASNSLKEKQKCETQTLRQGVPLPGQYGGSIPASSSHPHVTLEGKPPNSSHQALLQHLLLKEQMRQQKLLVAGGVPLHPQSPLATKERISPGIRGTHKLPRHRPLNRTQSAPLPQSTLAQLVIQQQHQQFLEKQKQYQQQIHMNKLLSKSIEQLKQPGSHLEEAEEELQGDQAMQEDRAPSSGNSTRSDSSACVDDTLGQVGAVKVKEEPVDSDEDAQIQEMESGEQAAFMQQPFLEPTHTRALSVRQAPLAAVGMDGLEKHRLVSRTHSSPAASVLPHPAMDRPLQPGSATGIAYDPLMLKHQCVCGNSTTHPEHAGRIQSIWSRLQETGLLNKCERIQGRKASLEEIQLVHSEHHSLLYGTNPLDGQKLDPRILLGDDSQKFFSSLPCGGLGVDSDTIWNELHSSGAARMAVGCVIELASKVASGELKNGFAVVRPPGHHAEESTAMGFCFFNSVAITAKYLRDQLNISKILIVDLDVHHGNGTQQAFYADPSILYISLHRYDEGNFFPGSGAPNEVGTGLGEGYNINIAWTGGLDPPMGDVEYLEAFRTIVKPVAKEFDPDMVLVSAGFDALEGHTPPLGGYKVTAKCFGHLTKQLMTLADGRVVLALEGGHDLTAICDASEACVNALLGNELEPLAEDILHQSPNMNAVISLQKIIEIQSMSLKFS
Sequence of Polyamine deacetylase HDAC10 (Q969S8 whole entry): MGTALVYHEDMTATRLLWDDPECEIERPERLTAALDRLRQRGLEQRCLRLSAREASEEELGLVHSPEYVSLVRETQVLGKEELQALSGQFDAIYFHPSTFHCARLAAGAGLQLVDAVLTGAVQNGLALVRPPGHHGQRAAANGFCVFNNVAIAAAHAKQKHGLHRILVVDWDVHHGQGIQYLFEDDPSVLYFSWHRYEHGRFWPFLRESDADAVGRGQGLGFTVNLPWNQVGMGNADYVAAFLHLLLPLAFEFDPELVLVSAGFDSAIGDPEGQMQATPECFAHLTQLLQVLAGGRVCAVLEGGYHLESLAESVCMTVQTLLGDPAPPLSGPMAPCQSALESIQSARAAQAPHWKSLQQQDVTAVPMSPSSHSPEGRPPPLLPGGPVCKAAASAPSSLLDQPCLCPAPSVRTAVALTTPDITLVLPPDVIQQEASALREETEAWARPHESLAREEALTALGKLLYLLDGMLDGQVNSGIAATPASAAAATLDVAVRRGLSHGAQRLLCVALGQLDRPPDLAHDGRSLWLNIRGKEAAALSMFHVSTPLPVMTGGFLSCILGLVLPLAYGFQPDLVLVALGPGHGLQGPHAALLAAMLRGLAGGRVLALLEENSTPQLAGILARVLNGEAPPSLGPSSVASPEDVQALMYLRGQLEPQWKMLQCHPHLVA
Sequence of Histone deacetylase 5 (Homo sapiens) (Q9UQL6 whole entry): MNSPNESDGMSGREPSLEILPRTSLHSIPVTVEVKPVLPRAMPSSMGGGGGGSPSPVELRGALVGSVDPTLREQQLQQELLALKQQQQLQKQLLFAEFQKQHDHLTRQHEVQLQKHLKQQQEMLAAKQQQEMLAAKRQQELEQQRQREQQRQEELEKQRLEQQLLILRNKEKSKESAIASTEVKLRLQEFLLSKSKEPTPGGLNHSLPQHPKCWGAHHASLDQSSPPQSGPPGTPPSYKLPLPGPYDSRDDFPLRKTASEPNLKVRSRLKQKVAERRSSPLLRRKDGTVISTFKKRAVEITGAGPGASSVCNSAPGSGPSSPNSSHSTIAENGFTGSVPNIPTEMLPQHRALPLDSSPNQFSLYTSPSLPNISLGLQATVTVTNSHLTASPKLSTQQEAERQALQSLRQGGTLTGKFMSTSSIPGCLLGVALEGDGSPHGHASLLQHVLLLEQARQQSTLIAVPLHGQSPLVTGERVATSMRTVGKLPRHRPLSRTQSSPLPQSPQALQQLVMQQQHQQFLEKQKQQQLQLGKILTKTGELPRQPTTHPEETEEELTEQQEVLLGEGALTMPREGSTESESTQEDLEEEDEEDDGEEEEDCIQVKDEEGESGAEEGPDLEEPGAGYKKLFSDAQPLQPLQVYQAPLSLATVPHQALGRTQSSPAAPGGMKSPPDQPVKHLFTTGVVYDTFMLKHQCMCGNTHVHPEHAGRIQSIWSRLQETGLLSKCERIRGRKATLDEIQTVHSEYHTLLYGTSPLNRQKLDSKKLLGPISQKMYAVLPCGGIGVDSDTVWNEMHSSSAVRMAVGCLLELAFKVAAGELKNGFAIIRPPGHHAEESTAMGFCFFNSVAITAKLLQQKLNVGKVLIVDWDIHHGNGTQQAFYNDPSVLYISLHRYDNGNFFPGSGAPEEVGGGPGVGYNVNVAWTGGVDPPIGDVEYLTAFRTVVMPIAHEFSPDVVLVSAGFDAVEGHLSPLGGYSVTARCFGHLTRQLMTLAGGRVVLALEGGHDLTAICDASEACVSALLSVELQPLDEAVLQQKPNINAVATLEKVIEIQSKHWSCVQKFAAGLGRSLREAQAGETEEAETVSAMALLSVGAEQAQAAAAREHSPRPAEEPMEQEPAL

In the case of `Nc1cc(F)ccc1NC(=O)c1ccc(CNC(=O)/C=C2\NC(=O)c3ccc(C(F)(F)F)cc32)cc1`, the IC50 – broadly, the concentration that gives 50% inhibition – in data set [1] (read-out: IC50) was 491 nM.

Consider `Nc1ccccc1NC(=O)CCCCCNC(=O)/C=C1\NC(=O)c2ccccc21`, for which the IC50 in data set [1] (read-out: IC50) came out at 872 nM.

On to `O=C(/C=C1\NC(=O)c2ccccc21)NCCCCCC(=O)NO`, for which the concentration for half-maximal inhibition (IC50) in data set [1] (read-out: IC50) is 57.9 nM.

As to `Nc1cc(F)ccc1NC(=O)CCCCCNC(=O)/C=C1\NC(=O)c2ccccc21`, the IC50 in data set [1] (read-out: IC50) stood at 6420 nM.

`Nc1cc(F)ccc1NC(=O)CCCCCCNC(=O)/C=C1\NC(=O)c2ccccc21`: the IC50 in data set [1] (read-out: IC50) amounted to 1600 nM.

With `Nc1ccccc1NC(=O)c1ccc(CNC(=O)/C=C2\NC(=O)c3ncccc32)cc1`, the IC50 in data set [1] (read-out: IC50) came out at 758 nM.

With `Nc1cc(F)ccc1NC(=O)c1ccc(CNC(=O)/C=C/c2cccnc2)cc1` [TUCIDINOSTAT], the inhibition entry in data set [2], in data set [3], in data set [4], in data set [5] and in [6] was “inactive” in each case. Also, the IC50 was found to be 235 nM in data set [7]; 760 nM in data set [8]; 1970 nM in data set [9]; 747 nM in [10]; 1090 nM in data set [11]; 29100 nM in [12]. Moreover, the microsomal CLint at 1 µM in data set [13] was 4.98 µL/min/mg; in [16], 5.76 µL/min/mg; in [18], 10.3 µL/min/mg. For the same compound, the figures for the half-life at 1 µM in data set [14], in data set [15] and in [17] were 4.6 h, 5.03 h and 3.17 h, respectively.

On to `Cc1ccc(NC(=O)c2ccc(CNC(=O)/C=C3\NC(=O)c4ccccc43)cc2)c(N)c1`, for which, in data set [1] (read-out: IC50), the IC50 turned out to be 5720 nM.

In the case of `Nc1cc(F)ccc1NC(=O)c1ccc(CNC(=O)/C=C2\NC(=O)c3ccc(F)cc32)cc1`, the IC50 in data set [1] (read-out: IC50) was 167 nM.

In the case of `Nc1cc(F)ccc1NC(=O)c1ccc(CNC(=O)/C=C2\NC(=O)c3cc(Cl)c(Cl)cc32)cc1`, the IC50 in [1] (read-out: IC50) is 489 nM.

Take `Nc1ccc(F)cc1NC(=O)c1ccc(CNC(=O)/C=C2\NC(=O)c3ccccc32)cc1`: the IC50 in [1] (read-out: IC50) came to 70.3 nM.

As to `Nc1cc(F)ccc1NC(=O)c1ccc(CNC(=O)/C=C2\NC(=O)c3ncccc32)cc1`, the half-maximal inhibitory concentration (IC50) in [1] (read-out: IC50) stood at 8360 nM.

For the compound `Nc1cc(Cl)ccc1NC(=O)c1ccc(CNC(=O)/C=C2\NC(=O)c3ccccc32)cc1`, the IC50 in data set [1] (read-out: IC50) came to 466 nM.

For `Nc1ccccc1NC(=O)CCCCCCNC(=O)/C=C1\NC(=O)c2ccccc21`, the IC50 in data set [1] (read-out: IC50) was found to be 320 nM.

For the compound `COc1ccc2c(c1)/C(=C/C(=O)NCc1ccc(C(=O)Nc3ccc(F)cc3N)cc1)NC2=O`, in [1] (read-out: IC50), the IC50 was found to be 96.8 nM.

With `Nc1ccccc1NC(=O)c1ccc(CNC(=O)/C=C2\NC(=O)c3ccccc32)cc1`, the concentration for half-maximal inhibition (IC50) in [1] (read-out: IC50) turned out to be 65.6 nM; in data set [9], 450 nM; in data set [10], 286 nM; in data set [11], 483 nM; in data set [12], 20100 nM.

As for `Nc1cc(F)ccc1NC(=O)c1ccc(CNC(=O)/C=C2\NC(=O)c3cccnc32)cc1`, the IC50 entry in [1] is on record as “Not Active”.
